The array DNA melting data of Ke et al. (doi:10.1101/2024.01.08.574731)

Columns and labels:
[1] = folding enthalpy; higher = less favourable; fluorescence melt of hairpins on a sequencing array, two-state fit; conditions: sodium 0.088 M
Method in brief: (§1)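 With Cy3 and quencher oligos annealed, library hairpins on a sequenced MiSeq flow cell were imaged for Cy3 fluorescence in 50 mM Na-HEPES pH 8.0, 25 mM NaCl, in 2.5 °C steps up to 60 °C. Melting temperature and folding enthalpy were derived from bootstrapped two-state fits of signals normalised to pre-quench Cy3 and to control constructs. Four replicates were combined by inverse variance, with fitted temperatures raised by 9.35 °C to match UV melts.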

[2] = melting temperature; fluorescence melt of hairpins on a sequencing array, two-state fit, raised by 9.35 °C to match UV melts; conditions: sodium 0.088 M
Method in brief: as §1

| Sequence | folding enthalpy [1] [kcal/mol] | Tm [2] [°C] |
| --- | --- | --- |
| GTGAATGGAAACATTTGC (..((((....))))..) | -15.5 | 31.4 |
| GCAGGATCGAAAGATTGC (((..(((....)))))) | -19.8 | 31.4 |
| GATCCTTAGCAGGATC ((((((....)))))) | -38 | 48.8 |
| GAAATGGGAAACCATTCC (.(((((....))))).) | -14.8 | 31 |
| GCTTGGCGAAAGCCGTGC ((..(((....)))..)) | -15.3 | 53.4 |
| GATCCCCGGGGGATC ((((((...)))))) | -35.3 | 60.9 |
| GATCCTTGAAGGATC ((((((...)))))) | -38.8 | 51.2 |
| GTTGACCGAAAGGTGAAC (((.(((....))).))) | -27 | 48.4 |
| GTGAGCGGAAACGCCCAC (((.(((....))).))) | -23.7 | 51.1 |
| GCTGCCCGAAAGGGTAGC (((.(((....))).))) | -40.5 | 69 |
| GCTTCGCGAAAGCAGAGC (((..((....))..))) | -18.2 | 48.3 |
| GTCAGCGAAAGCTGGAC ((((((....))).))) | -14.4 | 53.1 |
| GATCACGAAAGTGTATC ((((((....))).))) | -20.6 | 44 |
| GCTACCGAAAGGTGAAGC ((((((....)))..))) | -19 | 42 |
| GCTAGACGAAAGTCGAGC (((.(((....))).))) | -32.9 | 60.2 |
| GCCGTGCGAAAGCTCCGC ((.(.((....)).).)) | -11.2 | 40.4 |
| GCGTGGACGAAAGTCCGC (((..(((....)))))) | -11.3 | 52.8 |
| GCTTCGTCGAAAGACAGC (((..(((....)))))) | -11.5 | 34.5 |
| GTCCCACGAAAGTGGAC (((.(((....)))))) | -13.1 | 49.9 |
| GCATAGCGAAAGCTACGC ((.((((....)))).)) | -20.3 | 52.9 |
| GAGTATGGAAACATATTC ((.((((....)))).)) | -21.2 | 30.8 |
| GCAAACGAAAGTTCATGC ((((((....)))..))) | -11.2 | 26 |
| GATCAATCCGTTGATC ((((((....)))))) | -32.5 | 47 |

| Sequence | folding enthalpy [1] [kcal/mol] | Tm [2] [°C] |
| --- | --- | --- |
| GGCTTCGAAAGAAGCGCC ((((((....)))..))) | -9.54 | 57 |
| GATCACAGGAGTGATC ((((((....)))))) | -38.2 | 54.8 |
| GCTGTGCGAAAGCACTGC ((.((((....)))).)) | -24.1 | 68.1 |
| GGCAGTGGAAACGTTGCC ((((..(....)..)))) | -28.9 | 49.1 |
| GTGGGGGGAAACTCCCAC (((((.(....).))))) | -35.3 | 56.2 |
| GCGCCGCGAAAGCGATGC ((..(((....)))..)) | -19.4 | 60.8 |
| GATCACTAGTGTGATC ((((((....)))))) | -37.6 | 55.1 |
| GCTATGCGAAAGCAGTGC ((..(((....)))..)) | -19.1 | 46.9 |
| GAGTCCCCGAAAGGGCTC (((..(((....)))))) | -19.2 | 44.4 |
| GCCAGCACGAAAGTGGGC (((..(((....)))))) | -26.9 | 50.9 |
| GTGGTCGAAAGACCTCAC ((((((....)))..))) | -10.7 | 38 |
| GGGAACCGAAAGGTCCCC (((.(((....))).))) | -25.4 | 58.1 |
| GGGAGCGGAAACACTCCC (((((.(....).))))) | -37.7 | 50.8 |
| GACAACGAAAGTTTAGTC ((((((....)))..))) | -16 | 30.4 |
| GCCCTGCGAAAGCAGTGC ((.((((....)))).)) | -17.3 | 58.5 |
| GCTCGCGGAAACGCGAAC (.(((((....))))).) | -11.3 | 48.9 |
| GTCGTCGAAAGACTGGAC ((((((....)))..))) | -20.7 | 39.2 |
| GTCAATCCGAAAGGAGAC (((..(((....)))))) | -20.3 | 32.5 |
| GTGGCCGAAAGGCTGCAC ((((((....)))..))) | -12.4 | 46.7 |
| GATCTGATTGCAGATC ((((((....)))))) | -29.1 | 48.2 |
| GCTTATGGAAACATAAGC (((((((....))))))) | -40.6 | 56 |
| GAGCATGGAAACATGTTC ((.((((....)))).)) | -25.6 | 42.8 |
| CGGTCCGGAAACGGTCCG (((.(((....))).))) | -40.5 | 55.6 |

| Sequence | folding enthalpy [1] [kcal/mol] | Tm [2] [°C] |
| --- | --- | --- |
| GAACGACGAAAGTCATTC (((.(((....))).))) | -21.6 | 38.6 |
| GACGGCGAAAGCCGAGTC ((((((....)))..))) | -8.09 | 45.8 |
| GTGCGTCGAAAGACACAC (((.(((....))).))) | -39 | 53.5 |
| GCATTGCGAAAGCACTGC (((.(((....))).))) | -45.1 | 52.2 |
| GCGATGATCGC ((((...)))) | -22.3 | 46 |
| GAGGACGAAAGTCGACTC ((((((....)))..))) | -14.9 | 40.6 |
| GATCAAAGGTTGATC ((((((...)))))) | -27.2 | 40 |
| GCGGGGCGAAAGCTGCGC (((..((....))..))) | -27.2 | 65.6 |
| GATCTGTGTCCAGATC ((((((....)))))) | -31.8 | 49.2 |
| GCGCGTTCGAAAGAACGC (((..(((....)))))) | -6.28 | 68 |
| GTCTCCCCGAAAGGGGAC (((..(((....)))))) | -7.01 | 37.8 |
| GATCCCAGTGGGATC ((((((...)))))) | -40.6 | 60.8 |
| GATACCGGAAACGGCATC (((.(((....))).))) | -25 | 43.8 |
| GGACAACGAAAGTTTCC (((.(((....)))))) | -20.1 | 38.3 |
| GATCGTTTTGACGATC ((((((....)))))) | -40.3 | 57.2 |
| GATCCGATACCGGATC ((((((....)))))) | -29.9 | 57 |
| GAACGAGGAAACTCGTTC (((((((....))))))) | -41.2 | 63.8 |
| GGCGACGGAAACATCGCC (((((.(....).))))) | -42.6 | 55.4 |
| GGTAACGGAAACATTACC (((((.(....).))))) | -21.2 | 31.5 |
| GTTTAACCGAAAGGTAAC (((..(((....)))))) | -10.4 | 29.7 |
| GGAGGACGAAAGTCTCC (((.(((....)))))) | -22.6 | 50.5 |
| GGCATTCGAAAGAAAGCC (((.(((....))).))) | -40.4 | 50.5 |
| GGATCTCGAAAGAGTCC (((.(((....)))))) | -25.1 | 49.3 |

| Sequence | folding enthalpy [1] [kcal/mol] | Tm [2] [°C] |
| --- | --- | --- |
| GAAGTTGAAAAACTTC ((((((....)))))) | -28.1 | 48.5 |
| GAGACTGGAAACAGTTTC ((.((((....)))).)) | -29.6 | 38.8 |
| CGGAGCGGAAACGCACCG (((.(((....))).))) | -35 | 58.7 |
| GTTTCCCCGAAAGGGAAC (((..(((....)))))) | -13.7 | 38.5 |
| GCCAAAGCGAAAGCTGGC (((..(((....)))))) | -26.1 | 59.7 |
| CCTTTGAAAAAAGG (((((....))))) | -12.2 | 39.7 |
| GTTTAGCGAAAGCTAAC (((.(((....)))))) | -11.7 | 44.1 |
| GCGTACGAAAGTAACGC ((((((....))).))) | -40.2 | 59.4 |
| GATCCACCCTGGATC ((((((...)))))) | -33.8 | 51 |
| GCTTATACGAAAGTAAGC (((..(((....)))))) | -21.5 | 37.4 |
| GGAGAACGAAAGTTATCC (((.(((....))).))) | -37.2 | 51.6 |
| GGTCATGCGAAAGCAACC (((..(((....)))))) | -8.01 | 27 |
| GTCCTCGGAAACAAGGAC (((((.(....).))))) | -25.8 | 39.3 |
| GAGTCTACGAAAGTACTC (((..(((....)))))) | -15 | 27.2 |
| GATCCCGGGCGGGATC ((((((....)))))) | -40.1 | 61.1 |
| GATCGTTACCACGATC ((((((....)))))) | -45.6 | 54.3 |
| GAGTAAGCGAAAGCTCTC (((..(((....)))))) | -13.4 | 35.7 |
| GATCTAGCCTAGATC ((((((...)))))) | -28.4 | 40.8 |
| GTTCGGACGAAAGTCAAC (((..(((....)))))) | -9.64 | 29.1 |
| CGGGACGGAAACGTGCCG (((.(((....))).))) | -19.1 | 60.3 |
| GTACACGAAAGTGTATAC ((((((....)))..))) | -12.1 | 43.6 |
| GGCAATCGAAAGATAGCC (((.(((....))).))) | -31.8 | 52.7 |
| GATCTCCTGGGAGATC ((((((....)))))) | -43.3 | 56.5 |
